Screening results from PubChem.
FXIIa inh 1536 = human FXIIa protease inhibitors, primary screen, biochemical, 1536-well. Coagulation factor XII (Homo sapiens), P00748. purified FXIIa, Boc-QGR-AMC fluorogenic substrate, 2 h. inhibition, % at 5 µM. 220,000 tested, 0.3% active. AID 800, 2007; in the data active = inhibition above about 40%
KLK5 inh = human KLK5 protease inhibitors, primary screen, biochemical, 1536-well; inhibition, % at 5 µM; AID 873, 2007; 210,000 tested, 0.59% active; recombinant hK5, fluorogenic AMC substrate cleavage; Kallikrein-5 (Homo sapiens), Q9Y337;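 active = inhibition of 40% or more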
Target sequence (Q9Y337 67-293 limits assumed): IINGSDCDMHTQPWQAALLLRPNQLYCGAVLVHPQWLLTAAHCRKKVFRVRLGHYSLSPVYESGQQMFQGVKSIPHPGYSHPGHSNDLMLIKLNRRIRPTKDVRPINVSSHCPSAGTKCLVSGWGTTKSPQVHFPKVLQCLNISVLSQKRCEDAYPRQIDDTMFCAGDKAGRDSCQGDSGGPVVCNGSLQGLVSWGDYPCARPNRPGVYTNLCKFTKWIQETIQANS
thrombin 1536 = human alpha-thrombin inhibitors, primary screen, counter-screen for coagulation protease inhibitor project, biochemical, 1536-well, fluorogenic AMC substrate; Boc-VPR-AMC fluorogenic substrate cleavage; inhibition, % at 5 µM; 220,000 tested, 0.26% active; AID 1046, 2008;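 active = inhibition at or above 40%; inactive = inhibition below 40%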
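System – human alpha-thrombin protein · Reagent – Boc-VPR-AMC substrate, 15 µM final · Compound – 5 µM single dose in 0.2% DMSO · Schedule – reaction at room temperature · Technique – AMC fluorescence at 355 nm excitation and 460 nm emission · Read-out basis – % inhibition relative to enzyme controls and enzyme-free blanks · Control set – no-compound enzyme wells and no-enzyme blanks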
Lipid droplet = inhibitors of hepatocyte lipid droplet formation, primary screen, imaging, high-throughput imaging, BODIPY stain | AML12 mouse hepatocytes, oleate lipid droplets | inhibition, % at 6.5 µM | 240,000 tested, 0.4% active;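 active = lipid droplet intensity inhibited by at least 50%, with more than 500 cells counted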
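material = mouse AML12 hepatocyte cell line, fixed after treatment | also added = 100 µM oleic acid challenge | doses = compound at 6.5 µM only | schedule = overnight exposure | technique = Image-based BODIPY and DAPI two-channel analysis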
Calb biofilm kill = clotrimazole potentiators killing C. albicans biofilm, primary screen, 4-compound mixtures; C. albicans biofilm persisters + clotrimazole, fluorescence viability; primary screen in compound mixtures of four per well; inhibition, % at 7.6 µM; 120,000 tested, 0.02% active; AID 1242, 2008;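 active = inhibition above 30.3% in the primary screen of four-compound pools, then above 30% when the compound was retested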;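 also: compounds exposed to preformed 24 h biofilms for 48 h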
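Incubation: 24 h biofilm formation, then 48 h compound exposure, 37 °C | Material: C. albicans biofilms | Buffer or medium: RPMI/MOPS medium, pH 7.0 | Measured by: 2-h Alamar Blue fluorescence, 535/590 nm excitation/emission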
FXIa inh 1536 = human FXIa protease inhibitors, primary screen, biochemical, 1536-well. purified FXIa, Boc-Glu-Ala-Arg-AMC fluorogenic substrate. Coagulation factor XI (Homo sapiens), P03951. inhibition, % at 5 µM. 220,000 tested, 0.14% active;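 active = inhibition of at least 40%; inactive = inhibition below 40%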;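 also: fluorescence of freed AMC excited at 355 nm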
Lipid drop inh = hepatocyte lipid droplet accumulation inhibitors, confirmation, imaging, AML12 mouse hepatocytes, single concentration, high-content. shares compounds with Lipid droplet. BODIPY lipid droplet imaging; droplets induced with 100 µM oleic acid. inhibition, % at 5.2 µM. 870 tested, 65% active;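 active = inhibition of lipid droplet metric at least 50%, with more than 300 cells in each of four replicates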
AML12 cytotox = AML12 hepatocyte cytotoxicity, counter-screen for hepatic lipid droplet formation project, imaging, DAPI nuclear morphology imaging | 870 tested, 3% active | z-score at 5 µM | shares compounds with Lipid droplet | AID 463200, 2010 | AML12 mouse hepatocytes; stronger effect = higher value; cells fed 100 µM oleate overnight; in the data active = z-score above about 6.3;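 also: compound exposure lasted overnight at 37 °C before fixation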
AML12 tox conf = AML12 hepatocyte cytotoxicity, confirmation, cytotoxicity control for hepatic lipid droplet formation project, cell-based, single concentration | shares compounds with Lipid droplet | AML12 mouse hepatocyte viability, ATP luminescence; cells loaded with 100 µM oleic acid | cytotoxicity, % at 50 µM | 530 tested, under 10 active | AID 463219, 2010;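 active = cytotoxicity above 50% in each of four replicates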;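 also: compound exposure lasted overnight at 37 °C before the ATP read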
A number is an active result; n = inactive; x = not tested or not shown; ! = not confirmed by another sample. Sampled rows, rich in hits. Any-hit rate of the full collection: about 1.1%.

SMILES | FXIIa inh 1536 | KLK5 inh | thrombin 1536 | Lipid droplet | Calb biofilm kill | FXIa inh 1536 | Lipid drop inh | AML12 cytotox | AML12 tox conf
O=C(NCc1ccc(F)cc1)C1CCCN(C(=O)Nc2ccc(F)cc2)C1 (stereo not drawn) | x | x | x | n | x | x | x | x | x
CCc1ccc(NC(=O)CSc2nnc(C)c(=O)n2N)cc1 | x | x | x | 58 | x | x | 89 | n | n
Nc1nc(-c2ccccc2)c(N=Nc2ccccc2Cl)s1 | n | n | n | 104 | n | n | 114 | n | n
Cc1sc(NC(=O)Cc2ccc3c(c2)OCO3)nc1-c1ccc2c(c1)CCN2C(=O)c1ccccc1F | n | n | n | 51 | n | n | 83 | n | n
CCOc1ccc(OCCNC2CCCC2)cc1 | n | n | n | n | x | n | x | x | x
COCCNC(=O)c1cccc(OC2CCN(Cc3cccc(SC)c3)CC2)c1 | x | x | x | n | x | x | x | x | x
COc1ccc2cc(C(=O)N3CCN(c4ccc(F)cc4)CC3)[nH]c2c1 | x | x | x | n | x | x | x | x | x
CCOc1ccc(CCNC(=O)Cn2c(-c3nonc3N)nc3ccccc32)cc1OCC | n | n | n | 75.2 | x | n | 100.8 | n | n
COc1ccc2c(c1)c(CC(=O)Nc1ccc(C)cc1)c(C)n2C(=O)c1ccc(Cl)cc1 | n | n | n | 80 | x | n | 106 | n | n
O=C(CSc1nc2ccccc2[nH]1)N1c2ccccc2Sc2ccccc21 | n | n | n | n | n | n | x | x | x
COc1ccc(CNC(=O)C2CCCN(C(=O)Nc3ccccc3OC)C2)cc1 (stereo not drawn) | x | x | x | 81 | x | x | 99 | n | n
CNC(=S)N1CCc2cc(OC)c(OC)cc2C1COc1ccc(OC)cc1 (stereo not drawn) | n | n | n | n | n | n | x | x | x
Cc1ccccc1OCc1n(CC(=O)OC2CC(C)CCC2C(C)C)c2ccccc2[n+]1C (stereo not drawn) | n | n | n | 54! | 34! | n | n | n | x
COc1ccc2nc(N=NC3=C(O)CC(C)(C)CC3=O)sc2c1 | n | n | n | n | n | n | x | x | x
Cc1oc2c(cc(NS(=O)(=O)c3cccs3)c3ccccc32)c1C(=O)OC(C)C | n | n | n | 68 | n | n | 89 | n | n
Cc1c(NC(=O)Nc2cccc(Cl)c2Cl)c(=O)n(-c2ccccc2)n1C | x | x | x | n | x | x | x | x | x
Cc1cc(C)cc(NC(=O)CCC(=O)Nc2cc(C)on2)c1 | n | n | n | 75 | n | n | 71 | n | n
CCOc1ccc2nc(-c3ccccc3)nc(SCC(=O)Nc3ncc(C)s3)c2c1 | n | n | n | 101 | x | n | 107 | n | n
Cc1sc(NC(=O)CN2CCCC2)nc1-c1ccc2c(c1)CCN2C(=O)c1cccc(F)c1 | x | x | x | n | x | x | x | x | x
COc1ccc(/C=C(/NC(=O)c2cccs2)C(=O)Nc2ccc(C)cc2)cc1OC | n | n | n | 61 | n | n | 100 | n | n
O=C(Nc1nccs1)c1ccc(CSc2ccccc2)o1 | x | x | x | n | x | x | x | x | x
CC(=O)Nc1cccc(-c2nc3ccccc3c(=O)o2)c1 | n | n | n | n | x | n | x | x | x
Cc1cccc2sc(NC(=O)CN(C)S(=O)(=O)c3cccs3)nc12 | n | n | n | 56.5 | x | n | 95.2 | n | n
CCOc1ccc(CCNC(=O)COC(=O)/C=C/c2ccc(OCC#N)c(OC)c2)cc1OCC | n | n | n | 63 | n | n | 103 | n | n
CCOc1ccccc1Nc1nnc(SC(C)C(=O)Nc2nc(-c3ccccc3)cs2)s1 (stereo not drawn) | n | n | n | 75 | n | n | 105 | n | n
SMILES | FXIIa inh 1536 | KLK5 inh | thrombin 1536 | Lipid droplet | Calb biofilm kill | FXIa inh 1536 | Lipid drop inh | AML12 cytotox | AML12 tox conf
O=C(NNc1ccc(Cl)cc1)c1c(F)cccc1Cl | n | n | n | n | n | n | x | x | x
CC1=C(C(=O)Nc2ccccc2C(=O)NC2CCC(C)CC2)SCCO1 (stereo not drawn) | x | x | x | n | x | x | x | x | x
COc1ccc(N=C/C=C2/C=C(c3ccccc3)OC(C)(C)O2)cc1 | n | n | n | 61 | n | n | n | n | x
CCOc1ccccc1NC(=O)C1CCN(C(=O)NCc2ccccc2)CC1 | n | n | n | 130 | n | n | 110 | n | n
COc1ccc(/C=N/Nc2ccc(C(F)(F)F)cc2[N+](=O)[O-])cc1O | n | n | n | n | n | n | x | x | x
Cc1nc(NC(=O)C2CC2)sc1C(=O)N(C)C | n | n | n | 70.5 | n | n | n | n | x
CCOc1ccc(CCNC(=O)CN2CCN(Cc3ccccc3C)C2=O)cc1OCC | n | n | n | 83 | x | n | 107 | n | n
CCOc1ccc(CCNC(=O)COc2cc(=O)n(C)c3ccccc23)cc1OCC | n | n | n | 100 | n | n | 101 | n | n
O=C1CC(SCc2nc3ccccc3[nH]2)C(=O)N1c1cccc(Cl)c1 (stereo not drawn) | n | n | n | n | x | n | x | x | x
Cc1ccc(C2=NC3(CCCCC3)N=C2SCC(=O)Nc2ccc3c(c2)OCCO3)cc1 | n | n | n | 54 | n | n | 70 | n | n
COC(=O)c1ccccc1NC(=O)Nc1cc(C)cc(C)n1 | n | n | n | n | x | n | x | x | x
O=C(CSCc1cccc(Br)c1)N=Nc1c(O)[nH]c2ccccc12 | n | n | n | x | x | n | x | x | x
Cc1ccc(C)c(NC(=O)c2cc[n+](C)cc2)c1 | x | x | x | n | x | x | x | x | x
O=C(CN(CC1CCCO1)C(=O)CNS(=O)(=O)c1ccccc1)NCCc1ccccc1 (stereo not drawn) | x | x | x | n | x | x | x | x | x
CCCc1nc2n[nH]c(N)c2c2c1CCCC2 | n | n | n | x | x | n | x | x | x
COc1ccc(CNC(=O)Cn2nc(C)c3c(C)n(-c4ccc(C)cc4)nc3c2=O)cc1OC | x | x | x | n | x | x | x | x | x
COc1ccc(CNc2nc(-c3cccnc3)nn2C(=O)c2cccs2)cc1 | n | n | n | n | x | n | x | x | x
CCOc1ccccc1NC(=O)N1CCC(C(=O)c2ccc(F)cc2)CC1 | n | n | n | 59 | x | n | 95 | n | n
Cc1cc(N(CCO)CCO)ccc1N=Nc1cc(F)ccc1F | n | n | n | 115 | n | n | 112 | n | n
COc1ccccc1/C=C/C(=O)NCC(=O)N/N=C/c1cc(Br)ccc1OC | n | n | n | 73 | x | n | 106 | n | n
CCN(CC)S(=O)(=O)c1ccc(C(=O)NCc2ccc3[nH]c4c(c3c2)CCCC4)cc1 | n | n | n | 85 | n | n | 90 | n | n
CCOc1ccc(CCNC(=O)CCC(=O)N2CCSc3ccccc32)cc1OCC | x | x | x | 91 | x | x | 110 | n | n
